CHO parental Ca: signal in parental CHO cells, OX1R antagonist counter-screen; parental CHO-K1, ATP-induced calcium, Fluo-8 fluorescence; inhibition, % at 5.6 µM; actives 0.63% (n = 330,000); AID 463079;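 active means inhibition above that plate's mean sample inhibition plus 3 SD, cut at about 26% in these data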
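Assay system: untransfected parental CHO cell line. Also added: ATP agonist challenge. Dosing: one dose, 5.6 µM nominal. Measured by: Fluo-8 fluorescence. Read-out: % inhibition. Benchmarks: ATP wells versus no-ATP DMSO wells. Repeats: no replicates.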
NTR1 ag: NTR1 (human) agonism | P30989 | NTR1-U2OS beta-arrestin-GFP spot imaging, agonist mode | activation, % at 20 µM | actives 0.17% (n = 330,000);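 active means activation at or above 40% of the spot to cytoplasm intensity ratio, with at least 20 cells analyzed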
Target sequence (P30989 whole entry, looked up): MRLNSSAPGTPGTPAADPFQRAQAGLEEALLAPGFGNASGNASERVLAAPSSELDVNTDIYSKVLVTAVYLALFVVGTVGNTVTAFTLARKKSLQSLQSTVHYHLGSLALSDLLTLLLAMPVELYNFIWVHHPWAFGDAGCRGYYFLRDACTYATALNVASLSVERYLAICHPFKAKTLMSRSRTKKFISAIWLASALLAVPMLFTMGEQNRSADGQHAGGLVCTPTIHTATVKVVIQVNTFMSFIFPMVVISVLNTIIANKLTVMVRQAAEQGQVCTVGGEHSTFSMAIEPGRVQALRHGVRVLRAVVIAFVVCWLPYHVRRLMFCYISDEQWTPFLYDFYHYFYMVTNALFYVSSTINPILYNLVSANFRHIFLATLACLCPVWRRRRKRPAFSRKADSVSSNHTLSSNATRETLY
TAAR1 agonist: agonists of human TAAR1 | Q96RJ0 | CHO RD-HGA16 TAAR1, Fluo-8 calcium fluorescence; vehicle wells 0%, saturating PEA agonist 100% | activation, % at 3 µM | actives 0.99% (n = 360,000) | AID 624467;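 active means activation above the mean activation of all test compounds in the run plus 3 SD, cut at about 38% in these data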
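test system = CHO RD-HGA16 cells carrying human TAAR1 plus Gα16 | schedule = 17-24 h seeding, 75 min 37 °C dye, 30 min RT | compound dosing = 3 µM single concentration | control set = DMSO and PEA EC100 | replicates = n 1 | signal = Fluo-8 fluorescence, 5 s baseline then 140 s kinetic read | measure = percent activation vs PEA EC100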
OX1R antag-1: human HCRTR1 antagonism | O43613 | CHO/OX1R cells, Fluo-8 calcium fluorescence, orexin A | inhibition, % at 5 µM | actives 0.43% (n = 330,000);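 active means inhibition above its plate's threshold, mean inhibition of all tested compounds on the plate plus 3 SD, cut at about 37% in these data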
OX1R antag-2: OX1R (human) antagonism; O43613; OX1R-expressing cells, FRET antagonist read-out; inhibition, % at 6.6 µM; actives 1.8% (n = 330,000); AID 485270; in the data active means inhibition mostly above about 38%, no sharp cut-off; inactive means mostly below about 40%
TAAR1 antagonist: human TAAR1 antagonism | inhibition, % at 3 µM | AID 624466 | actives 1.5% (n = 360,000) | CHO RD-HGA16 TAAR1, Fluo-8 calcium fluorescence, antagonist;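 active means inhibition above a per-plate cutoff, the mean inhibition of test compounds on that plate plus 3 SD, cut at about 49% in these data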
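test system = CHO RD-HGA16 cells bearing hTAAR1 | replication = singlicate | controls = DMSO-only wells and EC80 β-PEA-stimulated wells | reagent = EC80 β-phenethylamine stimulus | read-out basis = percent inhibition of PEA-evoked calcium signal, max/basal emission ratio | schedule = seeding 17-24 h prior, 75-min 37 °C, 30-min RT dye loading | signal = kinetic Fluo-8 calcium fluorescence measurement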
Hits are given with their value; . = inactive; / = no result given; ! = not active in a repeat. Rows were chosen to be rich in hits. Some 4% of all compounds tested hit in one or more screens of this group.

SMILES | CHO parental Ca | NTR1 ag | TAAR1 agonist | OX1R antag-1 | OX1R antag-2 | TAAR1 antagonist
CCN(CC)c1ccc(S(=O)(=O)N2CCOCC2)cc1NC(=O)COC(=O)c1cccnc1SC | . | . | . | . | . | .
COc1cccc(NC(=O)CN(C)CC(=O)Nc2ccc(C)c(S(=O)(=O)N3CCOCC3)c2)c1 | / | / | . | / | / | .
COc1ccc(NC(=O)Nc2ccc3c(c2)N(C)C(=O)CS3)cc1Cl | 31 | . | . | . | . | 63
O=C(O)c1cccc(Nc2ccc([N+](=O)[O-])c3nonc23)c1 | . | . | . | . | 34 | .
O=C(NCc1ccc(F)cc1)c1ccc(N2CCc3ccccc32)c([N+](=O)[O-])c1 | . | . | . | . | . | 52
CCc1ccc(-c2cc(C)no2)cc1S(=O)(=O)N1CCOc2ccccc21 | . | . | . | . | 49 | .
C[C@@H]1CN([C@@H](C)CO)C(=O)CCCn2cc(nn2)CO[C@H]1CN(C)S(C)(=O)=O | / | / | . | / | / | .
O=C(Nc1cc2c(cc1[N+](=O)[O-])OCCO2)c1cccnc1 | . | . | . | . | 50.2 | .
C=CCNc1cccc2c1S(=O)(=O)N[C@H](C)CO2 | / | / | . | / | / | .
O=C(COc1ccc(Cl)cc1Cl)Nc1ccccc1NS(=O)(=O)c1cccs1 | . | . | . | . | 52 | .
COc1ccc(CCn2c(=N)c(C(=O)NCC3CCCO3)cc3c(=O)n4cccc(C)c4nc32)cc1 (stereo not given) | . | . | . | . | 35 | .
COc1ccc(C(C)NC(=S)NCc2ccc(F)cc2)cc1 (stereo not given) | . | . | . | . | . | .
Cc1ccc(S(=O)(=O)N2CCCN(c3nc4cc(C)ccc4cc3C#N)CC2)cc1 | . | . | . | . | 48 | .
C[C@@H]1CN([C@@H](C)CO)C(=O)CCCn2cc(nn2)CO[C@H]1CN(C)C(=O)Nc1cccc(F)c1 | / | / | . | / | / | .
COCCNC(=O)C(c1ccc(F)cc1)N(Cc1ccco1)C(=O)CCC(=O)Nc1nccs1 (stereo not given) | . | . | . | . | 60 | .
O=C(CSc1nnc2ccc(-c3ccncc3)nn12)c1cccs1 | . | . | . | . | 44 | .
COc1ccc(C(=O)Nc2ccc(C3CC3(Cl)Cl)cc2)cc1 (stereo not given) | 37 | . | . | . | . | .
O=C(Nc1ccc(F)cc1F)c1cc(-c2ccco2)nc2ccccc12 | . | . | . | . | . | .
Cc1ccnc(NC(=O)c2ccc([N+](=O)[O-])s2)c1 | . | . | . | . | 70 | .
CC(CCC(C)C(C)(C)C)[C@@H]1CC[C@H]2C3C[C@H](OS(O)(=S)=S)[C@H]4C[C@H](OS(O)(=S)=S)[C@@H](OS(O)(=S)=S)C[C@]4(C)[C@H]3CC[C@]12C (stereo not given in full) (tested in a mixture with another compound) | 84 | . | / | 101 | 66 | /
COc1ccc(C)cc1S(=O)(=O)NCC(c1ccc2c(c1)OCO2)N1CCN(C)CC1 (stereo not given) | . | . | . | . | . | .
O=c1[nH]c(=O)c2cc([N+](=O)[O-])cc([N+](=O)[O-])c2[nH]1 | . | . | . | . | 52 | .
Cn1c(=O)c(C(=O)NCCO)c(O)c2ccccc21 | . | . | . | . | . | .
CCC1(c2ccc(F)cc2)NC(=O)N(CC(=O)N2CCN(C(=O)c3ccco3)CC2)C1=O (stereo not given) | . | . | . | . | . | .
C=CCC1(CC=C)CCCN1C(=O)c1cc(COc2cncc(Cl)c2)on1 | 65 | . | . | . | . | .
SMILES | CHO parental Ca | NTR1 ag | TAAR1 agonist | OX1R antag-1 | OX1R antag-2 | TAAR1 antagonist
Cc1[nH]c2ccccc2c1/C=N/NC(=O)c1cc(C(C)(C)C)[nH]n1 | . | . | . | . | 38 | .
CCN1CCN(c2ncnc3c2cnn3-c2ccccc2)CC1 | . | . | . | . | . | .
CC1CCC(C(C)C)C(OC(=O)Cn2c(-c3ccc(Br)cc3)[n+](C)c3ccccc32)C1 (stereo not given) | 30.0! | . | . | . | . | .
Cn1ncc2c(N3CCC(Cc4ccccc4)CC3)ncnc21 | . | . | . | . | 58 | .
CN(C)c1ncnc2c1ncn2C1CCCO1 (stereo not given) | / | / | . | / | / | .
O=[N+]([O-])c1cnccc1-n1nnc2ccccc21 | / | / | . | / | / | .
Nc1cc2c(cc1[N+](=O)[O-])OCCO2 | . | . | . | . | 49 | .
Cc1cccn2c(=O)c3cc(C(=O)NCc4ccco4)c(=N)n(C4CCCC4)c3nc12 | . | . | . | . | . | .
CC(=O)Nc1ccc(NC(=O)C2CCCCN2S(=O)(=O)c2ccc(C(C)(C)C)cc2)cc1 (stereo not given) | . | . | . | . | . | 55
COc1ccc(S(=O)(=O)N2CCN(CC(=O)NC(Cc3ccccc3)C(C)=O)CC2)cc1 (stereo not given) | . | . | . | . | . | .
O=C(COC(=O)C1CCCCC1)Nc1cccc(Br)c1 | . | . | . | . | . | .
O=C(NCc1ccccc1)C(c1cccs1)N(Cc1cccs1)C(=O)c1cnccn1 (stereo not given) | . | . | . | . | . | 49.6
CC(C)CCN1CCN(Cc2nc3c(s2)CCCC3)CC1CCO (stereo not given) | . | . | . | . | . | .
COc1ccc(/C=C2\SC(=O)N(CCNC(=O)Cc3coc4cc(C)ccc34)C2=O)cc1OC | . | . | . | . | 54.0 | .
CC1CCCCC1NC(=O)CCS(=O)(=O)c1cc2c(cc1Cl)NC(=O)CO2 (stereo not given) | . | . | . | . | . | .
O=C(C(=O)N1CCC(CNS(=O)(=O)c2cc(C(F)(F)F)cc(C(F)(F)F)c2)CC1)c1cc2ccccc2o1 | / | / | . | / | / | .
CCCn1c(CNc2ccc(Br)cc2)nc2ccccc21 | 34 | . | . | . | . | .
CC[N+]1=C(C)C(C)(C)c2cc(C)ccc21 | 63.9 | . | . | 70.0 | . | .
Cc1csc(NC(=O)c2cc[n+]([O-])cc2)n1 | . | . | . | . | . | .
O=C(NCc1cc(C(F)(F)F)ccc1Cl)c1cccc2c1C(=O)c1ccc(N3CCC(N4CCCCC4)CC3)cc1S2(=O)=O | / | / | . | / | / | 59.2
COCCNc1nc(-c2ccccc2)nc2ccccc12 | . | . | . | . | 46 | .
Cc1ccc(C(=O)NC(=S)NNC(=O)c2ccc([N+](=O)[O-])cc2)cc1 | . | . | . | . | . | .
c1ccc(-c2cc(CSc3nc4ccccc4[nH]3)on2)cc1 | 44 | . | . | 75 | 89 | .
CN1c2ccsc2C(O)=C(C(=S)Nc2ccc(F)c(Cl)c2)S1(=O)=O | . | . | . | . | 50 | .
Cn1cc([N+](=O)[O-])cc1-c1nc2ccccc2n1C | . | . | . | . | . | .
CCCSc1nnc(NC(=O)Nc2ccccc2)s1 | . | . | 40 | . | . | .
Cc1ccc(C(=O)Oc2cc(N)n(S(=O)(=O)c3ccc(F)cc3)n2)cc1 | . | . | . | . | . | .
O=C(/C=C/c1cccc([N+](=O)[O-])c1)Nc1cccc(NC(=O)c2ccco2)c1 | . | . | . | . | . | .
CCN(CC)C(=O)c1oc2ccc(S(=O)(=O)N3CC(C)CC(C)C3)cc2c1C (stereo not given) | 41 | . | . | . | . | .

Screening data: PubChem, several laboratories
